Assay results from different studies.
Compare with care: the assays were run in different laboratories.
PIK3C3: Phosphatidylinositol 3-kinase catalytic subunit type 3 (PIK3C3, Homo sapiens, UniProt Q8NEB9)
TYR: Tyrosinase (TYR, Homo sapiens, UniProt P14679)
ESR1: Estrogen receptor (ESR1, Homo sapiens, UniProt P03372)
NR3C1: Glucocorticoid receptor (NR3C1, Homo sapiens, UniProt P04150)
Si: Sucrase-isomaltase, intestinal (Si, Rattus norvegicus, UniProt P23739)

CS(=O)(=O)Nc1cccc(-c2csc(NC(=O)CSc3nc4nccnc4c(=O)n3CCc3ccccc3)n2)c1
inhibition (PIK3C3; enzyme activity, inhibitor; 10 µM): 9%

Cc1ccc(C(C)C)cc1NC(=O)COC(=O)/C=C/c1ccccc1
inhibition (TYR; enzyme activity, inhibitor; 50 µg/mL): 82.3%

O=C(CSc1nc2nccnc2c(=O)n1CCc1ccccc1)Nc1nccs1
inhibition (PIK3C3; enzyme activity, inhibitor; 10 µM): 28%

Cc1ccc(C(C)C)cc1NC(=O)COC(=O)c1ccc(O)cc1
inhibition (TYR; enzyme activity, inhibitor; 50 µg/mL): 53.8%

Oc1cccc(Nc2nc(-c3ccc(F)cc3F)cs2)c1
inhibition (ESR1; cell-free assay; 10 µM): 11.2%

Cc1ccc(C(C)C)cc1NC(=O)COC(=O)/C=C/c1ccc(O)cc1
inhibition (TYR; enzyme activity, inhibitor; 50 µg/mL): 55.8%

N#Cc1cc(Cn2c(N3CCCC3)nc3ccccc32)ccc1F
inhibition (Alpha-2C adrenergic receptor (ADRA2C, Homo sapiens, UniProt P18825); ligand displacement; 10 µM): 16.1%

O=C(c1ccc(Cl)cc1)N(Cc1ccccc1)C1CCCCC1
inhibition (ESR1; cell-free assay; 10 µM): -2.9%

O=C(Nc1ccc(S(=O)(=O)N2CCC(Cl)CC2)cc1)c1ccc([N+](=O)[O-])o1
inhibition (NR3C1; ligand displacement, radioligand; 10 µM): 19%

O=C1OC[C@H]2OC(=O)c3cc(O)c(O)c(O)c3-c3c(O)c(O)c(O)c4c3C(=O)O[C@H]([C@H]3OC(=O)c5c-4c(O)c(O)c(O)c5[C@H]3O)[C@@H]2OC(=O)c2cc(O)c(O)c(O)c2-c2c1cc(O)c(O)c2O
inhibition (Si; enzyme activity, inhibitor; 25 µg/mL): 25.7%

O=C(c1ccc(F)cc1)N(Cc1ccccc1)C1CCCCC1
inhibition (Interleukin-1 receptor type 1 (IL1R1, Homo sapiens, UniProt P14778); cell-free assay; 10 µM): 14%

CC(CN(C)C)C(Oc1cccc2ccccc12)c1cccs1 (centres unmarked)
inhibition (Norepinephrine transporter (Slc6a2, Rattus norvegicus, UniProt Q9WTR4); ligand displacement, radioligand; 10 µM, cell membranes): < 70%

CNC(=O)c1cc(Oc2ccc(NC(=O)Nc3ccc(Cl)c(C(F)(F)F)c3)cc2)ccn1
inhibition (Mitogen-activated protein kinase 14 (MAPK14, Homo sapiens, UniProt Q16539, T106M); enzyme activity, inhibitor; 0.3 µM): 59%

CCN(Cc1ccccc1C(F)(F)F)C(=O)C1CCN(S(=O)(=O)c2ccc3[nH]ncc3c2)CC1
inhibition (NR3C1; ligand displacement, radioligand; 10 µM): 1%

O=c1c(O[C@@H]2O[C@@H](CO)[C@H](O)[C@H]2O)c(-c2ccc(O)c(O)c2)oc2cc(O)cc(O)c12
inhibition (Si; enzyme activity, inhibitor; 50 µg/mL): 31.5%

Cc1ccc(C(C)C)cc1NC(=O)COC(=O)/C=C/c1ccc(Cl)cc1
inhibition (TYR; enzyme activity, inhibitor; 50 µg/mL): 57.4%

O=c1c(O[C@@H]2O[C@H](CO)[C@@H](O)[C@H](O)[C@H]2O)c(-c2ccc(O)c(O)c2)oc2cc(O)cc(O)c12
inhibition (Si; enzyme activity, inhibitor; 25 µg/mL): 21.4%

Cn1cnc(Br)c1C1=CN(c2ncnc3[nH]cnc23)CCS1
inhibition (cAMP-dependent protein kinase catalytic subunit beta (PRKACB, Homo sapiens, UniProt P22694); enzyme activity, inhibitor, radiometric; 2 µM): 91.3%

CN(C)C1CCN(CC#Cc2nn(C3CCCC3)c3nc(NCc4ccccc4)ncc23)C1 (centres unmarked)
inhibition (Inhibitor of nuclear factor kappa-B kinase subunit beta (IKBKB, Homo sapiens, UniProt O14920); enzyme activity, inhibitor, FRET; 0.1 µM): -1%

CCN(CC)c1ccc(C2Nc3ccc(C(=O)c4ccccc4)cc3NC3=C2C(=O)CC(C)(C)C3)cc1 (centres unmarked)
inhibition (Prostaglandin E2 receptor EP3 subtype (PTGER3, Homo sapiens, UniProt P43115); ligand displacement, radioligand; 10 µM): 12%

Ic1cccc2cnccc12
inhibition (NAD(+) hydrolase SARM1 (SARM1, Homo sapiens, UniProt Q6SZW1); enzyme activity, inhibitor; 10 µM): 100%

COc1cc(NC(C)=O)c(Cl)cc1C(=O)Nc1nccs1
inhibition (ESR1; cell-free assay; 10 µM): 1.4%

Cc1ccc(Nc2nccc(N(C)c3ccc4c(C)n(C)nc4c3)n2)cc1S(N)(=O)=O
inhibition (Abl2 (Mus musculus, UniProt Q4JIM5); enzyme activity, inhibitor; 0.3 µM): 38%

CNc1cc(Oc2cc(C(=O)Nc3cc(N4CCN(C)CC4)cc(C(F)(F)F)c3)ccc2C)ncn1
inhibition (Serine/threonine-protein kinase SMG1 (SMG1, Homo sapiens, UniProt Q96Q15); target engagement in cells, inhibitor, chemoproteomics; Huh-7; 1 µM): -15.7%

Cc1ccc(C(C)C)cc1NC(=O)COC(=O)c1ccc(O)cc1O
inhibition (TYR; enzyme activity, inhibitor; 50 µg/mL): 66.7%

CCN(CC)CCNC(=O)c1c(C)[nH]c(/C=C2\C(=O)Nc3ccc(F)cc32)c1C
inhibition (Mitogen-activated protein kinase 14 (MAPK14, Homo sapiens, UniProt Q16539); enzyme activity, inhibitor; 0.3 µM): -11%
